Assay results as given in article PMC7398576 (Oncogene, 2020).

Key:
H1299-p53-A138V cells = assay: Western blot in H1299-p53-A138V temperature-sensitive cells; assay type: cell-based; details: activated at 32 °C, 8 h
Method in brief: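 H1299 (p53-null) cells stably carrying temperature-sensitive p53-A138V were grown in DMEM with 10% FBS. They were kept at 39 °C or shifted to 32 °C with test compound for 8 h. Cells were lysed in 50 mM Tris-HCl pH 8.0, 5 mM EDTA, 150 mM NaCl, 0.5% NP-40 and protease inhibitors. p53 and target genes were resolved by SDS-PAGE and western blot.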

C57BL/6 mice = assay: Radiation toxicity in mice; assay type: in vivo, mouse
p53 [1] = molecular target: T1, p53 (Homo sapiens, UniProt P04637); assay: Glutaraldehyde crosslinking of p53 in H1299 extract; assay type: biochemical; details: 10 μM NSC194598
Method in brief: (§1)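 H1299 cells transiently transfected with pcDNA3 FLAG-tagged wild-type or mutant p53 were lysed in HEPES buffer (50 mM HEPES pH 8.0, 5 mM EDTA, 150 mM NaCl, 0.5% NP-40, protease inhibitors) and spun to clear. Lysate was held with 10 μM test compound for 20 min at 23 °C. It was then crosslinked with 0.01–0.1% glutaraldehyde for 5 min at 23 °C and quenched with Tris-HCl pH 8.0 to 100 mM. Monomer, dimer and tetramer were read by western blot (FL393).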

p53 [2] = molecular target: p53 (Homo sapiens, UniProt P04637, R175H); assay: as above; assay type: biochemical; details: 10 μM NSC194598
Method in brief: as §1

[3] = molecular target: FLAG-p53-94-312 DNA-binding domain (Homo sapiens, UniProt P04637); assay: Differential scanning fluorimetry; details: 100 μM compound, 4.5 μM protein
Method in brief: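 FLAG-p53 94–312 expressed in E. coli (pET-28b), purified on M2 beads and FLAG-peptide eluted. DSF with 4.5 μM protein, 100 μM test compound and 5× SYPRO Orange in 50 mM HEPES pH7.4, 150 mM NaCl, 2 mM DTT, 2% DMSO. Heated 25→95 °C at 1 °C/min, read every 0.5 °C at 610 nm, quadruplicate. ΔTm taken against DMSO wells.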

p53 [4] = molecular target: T1, p53; assay: p53-responsive luciferase reporter assay in transfected H1299 cells; assay type: cell-based; details: 6 h treatment
Method in brief: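 H1299 cells (p53-null; 50,000/well) transfected 24 h by lipofection with 20 ng BP100-luciferase reporter, 5 ng CMV-lacZ and 0.2 ng CMV-p53. Then 6 h test compound. Activity expressed as luciferase/β-galactosidase ratio.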

p63γ-A167P = p63γ-A167P (Homo sapiens, UniProt Q9H3D4, A206P); assay: ChIP of p63γ-A167P temperature-sensitive mutant; assay type: cell-based; details: 32 °C
Method in brief: (§2)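 ChIP by standard procedure, read by SYBR Green real-time PCR of target promoters. Antibodies: anti-HA tag (C29F4) for p63, p73 and c-MYC; KH95 for E2F1.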

TCF1 [5] = molecular target: T2, TCF1 (Homo sapiens, UniProt P36402); assay: Biotinylated oligonucleotide pull down assay, FLAG-TCF1; assay type: biochemical
TCF1 [6] = molecular target: T2, TCF1; assay: TCF1-specific zinc finger competition assay; assay type: biochemical
[7] = molecular target: TAF1 bromodomain 2 (aa 1501–1635) (Homo sapiens, UniProt P21675); assay: Differential scanning fluorimetry; assay type: binding; details: 100 μM compound, 4.5 μM protein
Method in brief: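 TAF1 second bromodomain (residues 1501–1635) purified by Ni-NTA and size exclusion. Thermal shift with 4.5 μM protein, 100 μM compound and 5× SYPRO Orange in HEPES pH7.4/150 mM NaCl/2 mM DTT/2% DMSO. Ramp 25–95 °C at 1 °C/min, fluorescence at 610 nm every 0.5 °C, four replicates. ΔTm relative to DMSO reference.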

p63γ = p63γ (Homo sapiens, UniProt Q9H3D4); assay: ZF1-Nluc/ZF2-Cluc DNA-binding competition assay, p63γ; assay type: biochemical; details: at low micromolar concentrations
[8] = tested on: p53 target genes (p21, MDM2, PUMA) in U2OS cells; assay: Western blot / RT-PCR of p53 level and target genes in U2OS cells; assay type: cell-based, human
Primary mouse thymocytes = assay: Primary mouse thymocytes, radiation-induced apoptosis and viability; assay type: cell-based
[9] = tested on: MDM2-mediated ubiquitination of p53; assay: In vivo ubiquitination assay in H1299 cells; assay type: cell-based; details: H1299, 5 h treatment
Method in brief: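 H1299 cells co-transfected (PEI, 36 h) with 2 μg His6-ubiquitin, 0.2 μg p53 and 2 μg MDM2 plasmids, then treated 5 h. Lysed in 6 M guanidinium buffer, bound to Ni-NTA 16 h at 23 °C, washed with urea buffers (pH8.0 then 6.3). Imidazole/SDS elution 20 min at 23 °C, DO-1 western blot.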

p53 [10] = molecular target: T1, p53; assay: Biotinylated oligonucleotide pull down assay, p53 western blot; assay type: biochemical; details: for Inhibition of p53 DNA binding in oligonucleotide pull down: full-length p53
Method in brief: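 Pull-down: p53 (~0.1 μl E. coli lysate, 100 ng) with 2 μg poly(dI-dC) and 100 ng biotinylated duplex oligo carrying the p53 site, in Tris pH7.2/150 mM NaCl DNA-binding buffer, 30 min at 4 °C. Captured on streptavidin magnetic beads 30 min at 4 °C, washed three times, boiled, p53 western blot. Pre-treated bead-bound FLAG-p53: 10 μM, 30 min, washed 3 min or 3 h, FLAG-peptide eluted.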

p73β-A156I = p73β-A156I (Homo sapiens, UniProt O15350, A156I); assay: ChIP of p73β-A156I temperature-sensitive mutant; assay type: cell-based; details: 32 °C
Method in brief: as §2

p53-Cluc fusion protein = p53-Cluc fusion protein (UniProt P04637+P08659, D436G/I423L/L530R); assay: p53-Cluc luciferase fragment complementation DNA-binding assay; assay type: biochemical; details: read-out: IC50, inhibition of p53 sequence-specific DNA binding in vitro
Method in brief: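 The cell-free reaction used crude E. coli BL21(DE3) extracts: ZF1-Nluc plus p53-Cluc, each expressed from pET-28b with 1 mM IPTG and 0.1 mM ZnCl2 at 18 °C for 18 h. DNA was 50 ng plasmid carrying 12 paired ZF1/p53 sites. Buffer was 100 mM potassium phosphate pH 7.8, 1 mM ZnCl2, 5% glycerol, 1 mM DTT. After 35 min at 32 °C, luciferin/ATP substrate was added, 10 min at 23 °C, then luminescence read. Three experiments.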

p53 [11] = molecular target: T1, p53; assay: In vitro oligomer formation of HA-p53 and FLAG-p53; assay type: biochemical
p73β = p73β (Homo sapiens, UniProt O15350); assay: ZF1-Nluc/ZF2-Cluc DNA-binding competition assay, p73β; assay type: biochemical; details: at low micromolar concentrations
E2F1 = E2F1 (Homo sapiens, UniProt Q01094); assay: ChIP of E2F1-ER fusion protein; assay type: cell-based; details: tamoxifen-regulated E2F1-ER fusion protein
Method in brief: as §2

[12] = tested on: G-quadruplex DNA structures; details: cited from earlier work
c-Myc = c-Myc (Homo sapiens, UniProt P01106); assay: ChIP of transiently expressed c-Myc; assay type: cell-based
Method in brief: as §2

Foxo1 = assay: Foxo1-responsive luciferase reporter assay in transfected H1299 cells; assay type: cell-based; details: 6 h treatment
Method in brief: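 H1299 cells (50,000/well) lipofected for 24 h with 20 ng 3IRS-luciferase Foxo1 reporter, 5 ng CMV-lacZ and 10 ng CMV-Foxo1, then exposed to compound for 6 h. Readout: luciferase normalised to β-galactosidase activity.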

[13] = molecular target: zinc finger proteins (ZF1-Nluc/ZF2-Cluc complementation) (Photinus pyralis, UniProt P08659, D436G/I423L/L530R); assay: ZF1-Nluc/ZF2-Cluc complementation in the absence of p53; assay type: biochemical
HCT116-p53−/− cells = assay: Western blot in HCT116-p53−/− cells; assay type: cell-based
p53 [14] = molecular target: T1, p53; assay: Trypsin digestion sensitivity of p53; assay type: biochemical
SJSA cells = assay: Western blot in SJSA cells; assay type: cell-based; details: 5–20 μM
Method in brief: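 SJSA cells (MDM2-amplified) were co-treated with the MDM2 inhibitor Nutlin and test compound for 32 h. Lysis was in NP-40/Tris buffer with protease inhibitors, followed by SDS-PAGE and western blot for p53 level and target-gene induction, including p21.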

RET oncogene = details: cited from earlier work
p53 [15] = molecular target: T1, p53; assay: ZF1-Nluc/ZF2-Cluc DNA-binding competition assay; assay type: biochemical; details: at low micromolar concentrations
p53 [16] = molecular target: T1, p53; assay: ChIP of p53 at target promoters in U2OS cells; assay type: cell-based
Method in brief: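 U2OS cells in DMEM/10% FBS, given test compound alone or with IR for 4 h. Chromatin immunoprecipitation with DO-1 anti-p53. Precipitated DNA quantified by SYBR Green real-time PCR with primers for the p21 and MDM2 promoters.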

full-length luciferase = full-length luciferase (Photinus pyralis, UniProt P08659); assay: Full-length luciferase activity; assay type: biochemical, Firefly
[17] = U2OS, compound alone, 10, 20 μM

T2 sequence (P36402 whole entry): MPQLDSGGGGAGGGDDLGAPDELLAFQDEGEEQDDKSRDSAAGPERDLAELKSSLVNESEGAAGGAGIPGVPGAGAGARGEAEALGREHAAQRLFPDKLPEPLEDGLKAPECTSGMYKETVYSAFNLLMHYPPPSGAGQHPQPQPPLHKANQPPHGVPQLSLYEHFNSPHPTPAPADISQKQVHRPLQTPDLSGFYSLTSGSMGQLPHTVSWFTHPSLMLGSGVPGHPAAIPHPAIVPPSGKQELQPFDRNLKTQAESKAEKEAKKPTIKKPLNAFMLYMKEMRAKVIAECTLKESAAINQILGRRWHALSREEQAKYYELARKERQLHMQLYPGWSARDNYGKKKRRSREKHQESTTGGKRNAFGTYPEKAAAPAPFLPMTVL
Sequence of p73β (O15350 1-499 isoform O15350-2, species assumed): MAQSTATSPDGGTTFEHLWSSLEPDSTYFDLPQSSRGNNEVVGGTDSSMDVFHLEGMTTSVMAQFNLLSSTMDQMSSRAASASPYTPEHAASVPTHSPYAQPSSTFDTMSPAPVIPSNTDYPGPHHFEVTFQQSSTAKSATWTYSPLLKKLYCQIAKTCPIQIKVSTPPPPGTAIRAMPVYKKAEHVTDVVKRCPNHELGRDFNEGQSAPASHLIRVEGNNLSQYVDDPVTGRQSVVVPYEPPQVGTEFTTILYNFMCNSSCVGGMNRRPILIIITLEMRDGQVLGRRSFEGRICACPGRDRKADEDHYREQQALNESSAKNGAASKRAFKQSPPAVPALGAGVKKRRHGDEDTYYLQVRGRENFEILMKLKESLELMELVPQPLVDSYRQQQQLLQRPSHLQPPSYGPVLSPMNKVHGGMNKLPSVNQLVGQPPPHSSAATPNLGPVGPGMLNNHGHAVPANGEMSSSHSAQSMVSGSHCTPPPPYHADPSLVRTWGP
Sequence of p63γ (Q9H3D4 40-487 isoform Q9H3D4-5 limits assumed): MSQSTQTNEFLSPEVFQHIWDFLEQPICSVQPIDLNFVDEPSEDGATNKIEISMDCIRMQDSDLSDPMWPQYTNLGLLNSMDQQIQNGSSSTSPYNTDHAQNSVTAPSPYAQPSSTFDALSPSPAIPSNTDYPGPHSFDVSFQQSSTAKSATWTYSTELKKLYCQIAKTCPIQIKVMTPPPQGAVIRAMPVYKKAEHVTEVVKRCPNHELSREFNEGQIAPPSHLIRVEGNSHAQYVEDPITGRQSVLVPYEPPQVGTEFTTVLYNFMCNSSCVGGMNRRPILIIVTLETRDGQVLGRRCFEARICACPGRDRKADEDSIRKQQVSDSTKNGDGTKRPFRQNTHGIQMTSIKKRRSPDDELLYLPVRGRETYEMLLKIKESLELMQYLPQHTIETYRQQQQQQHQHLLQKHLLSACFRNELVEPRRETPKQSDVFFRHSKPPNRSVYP
Sequence of p63γ-A167P (Q9H3D4 40-487 isoform Q9H3D4-5 A206P limits assumed): as the sequence (Q9H3D4 40-487 isoform Q9H3D4-5 limits assumed) above, with A167P counted along it
Sequence of E2F1 (Q01094 whole entry, the tested form may be a part): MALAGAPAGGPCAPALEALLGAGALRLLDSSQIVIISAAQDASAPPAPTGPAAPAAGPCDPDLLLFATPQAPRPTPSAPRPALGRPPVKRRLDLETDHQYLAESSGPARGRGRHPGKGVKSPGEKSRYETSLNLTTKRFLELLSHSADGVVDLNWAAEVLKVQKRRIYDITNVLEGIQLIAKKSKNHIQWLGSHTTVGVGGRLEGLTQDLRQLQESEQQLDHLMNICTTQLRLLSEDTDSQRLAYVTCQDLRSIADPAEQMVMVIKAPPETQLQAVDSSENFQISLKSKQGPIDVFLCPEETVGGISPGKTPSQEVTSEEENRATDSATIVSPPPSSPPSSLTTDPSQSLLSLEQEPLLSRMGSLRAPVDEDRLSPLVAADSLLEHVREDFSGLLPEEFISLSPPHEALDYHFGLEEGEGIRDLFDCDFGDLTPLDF
Sequence of TAF1 bromodomain 2 (aa 1501–1635) (P21675 1522-1656): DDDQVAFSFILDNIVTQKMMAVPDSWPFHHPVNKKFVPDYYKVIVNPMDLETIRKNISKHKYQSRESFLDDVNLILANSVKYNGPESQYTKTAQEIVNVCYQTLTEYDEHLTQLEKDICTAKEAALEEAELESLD
Sequence of p73β-A156I (O15350 1-499 isoform O15350-2 A156I): as the sequence (O15350 1-499 isoform O15350-2, species assumed) above, with A156I counted along it
Sequence of c-Myc (P01106 whole entry): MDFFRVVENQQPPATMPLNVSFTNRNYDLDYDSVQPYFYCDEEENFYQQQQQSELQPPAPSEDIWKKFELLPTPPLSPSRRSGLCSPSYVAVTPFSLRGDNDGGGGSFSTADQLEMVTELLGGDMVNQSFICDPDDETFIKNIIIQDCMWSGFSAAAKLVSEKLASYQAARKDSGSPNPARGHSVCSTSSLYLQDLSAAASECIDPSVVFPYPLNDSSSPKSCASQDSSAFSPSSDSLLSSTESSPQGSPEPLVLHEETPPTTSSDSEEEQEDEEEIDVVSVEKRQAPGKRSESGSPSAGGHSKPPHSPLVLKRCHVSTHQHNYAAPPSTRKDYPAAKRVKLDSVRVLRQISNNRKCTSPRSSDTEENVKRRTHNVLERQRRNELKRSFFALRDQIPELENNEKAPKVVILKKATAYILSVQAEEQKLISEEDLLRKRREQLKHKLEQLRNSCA
Sequence of c-Myc (P61244 whole entry partner): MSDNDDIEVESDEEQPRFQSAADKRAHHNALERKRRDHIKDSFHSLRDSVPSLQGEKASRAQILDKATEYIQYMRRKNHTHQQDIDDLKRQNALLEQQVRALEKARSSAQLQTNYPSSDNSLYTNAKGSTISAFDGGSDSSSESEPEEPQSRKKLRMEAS

SMILES: [O-][n+]1c(CN2CCCCC2)nc2cccc3c2c1-c1ccccc1-3 [NSC194598]
- p21 induction and p53 level in H1299-p53-A138V (H1299-p53-A138V cells): inhibited p21 induction without changing p53 level
- p53 or PARP cleavage in the thymus of treated animals (western blot) (C57BL/6 mice; data not shown): did not reveal increase of p53 or PARP cleavage
- Body weight after irradiation (C57BL/6 mice; single i.p. injection of 80 μg, 8 Gy): did not prevent body weight loss
- Survival after irradiation (C57BL/6 mice; single i.p. injection of 80 μg, 8 Gy, 40-day observation): statistically significant improvement in survival
- Crosslinking banding pattern of dimer and tetramer, wt p53 (p53 [1]): detected changes in the banding pattern
- Crosslinking pattern of R175H conformational mutant (p53 [2]): did not affect the crosslinking pattern
- Increase in melting temperature (ΔTm) of FLAG-94-312 [3]: 0.5 °C
- p53 activation of p53-responsive luciferase reporter (p53 [4]): inhibited
- In vivo DNA binding by p63γ-A167P (ChIP) (p63γ-A167P): inhibited
- Inhibition of TCF1 DNA binding in oligonucleotide pull down (TCF1 [5]): did not inhibit
- Effect on TCF1 competition with zinc finger protein (TCF1 [6]): without effect
- Effect on melting temperature of TAF1 bromodomain 2 [7]: did not affect
- Inhibition of p63γ DNA binding in competition assay (p63γ): inhibited
- p21 induction after p53 activation by Nutlin and doxorubicin ([8]; MDM2 inhibitor Nutlin or doxorubicin): inhibited p21 induction
- p21, MDM2, PUMA protein and mRNA expression ([8]; U2OS after irradiation): inhibition of p21, MDM2, PUMA protein and mRNA expression
- p53 target gene expression, compound alone at 40 μM ([8]; U2OS, 40 μM): decline in p53 target gene expression
- Decrease of MDM2/p53 ratio ([8]; U2OS, 4 h treatment): ~ 50%
- p53 level and target genes p21 and MDM2, compound alone [8, 17]: caused p53 accumulation and upregulation of target genes p21 and MDM2
- p53 mRNA level ([8]; compound alone): no increase in p53 mRNA level
- γH2AX and p53 Ser15 phosphorylation (DNA damage) ([8]; compound alone): no increase of γH2AX or p53 Ser15 phosphorylation
- p53 level in irradiated thymocytes (Primary mouse thymocytes; 1 μM or higher, with IR): reduced p53 level
- PARP and Caspase 3 cleavage after IR (Primary mouse thymocytes; 0.5–10 μM, 6 h, dose-dependent): blocked PARP and Caspase 3 cleavage
- Thymocyte viability after IR (trypan blue exclusion) (Primary mouse thymocytes; 20 hours after 5 Gy IR, 5 μM): increased thymocyte viability
- p53 level and cleaved PARP, compound alone (Primary mouse thymocytes; high concentrations, no IR): caused p53 accumulation
- Thymocyte viability with compound alone (trypan blue exclusion) (Primary mouse thymocytes; no IR): did not lose viability
- MDM2-mediated ubiquitination of p53 [9]: had no effect
- Inhibition of DNA binding of p53 DNA-binding domain (90–312) (pull down) (p53 [10]; 2.5 μM NSC194598): still showed inhibition
- Inhibition of DNA binding of p53 deletion mutant 1–360 (pull down) (p53 [10]; 2.5 μM NSC194598): strongly inhibited
- Inhibition of DNA binding of p53 deletion mutant 90–393 (pull down) (p53 [10]; 2.5 μM NSC194598): strongly inhibited
- DNA binding of compound-treated FLAG-p53 after short wash (p53 [10]; 10 μM for 30 min, wash 3 min): did not bind DNA
- DNA binding of compound-treated FLAG-p53 after extensive wash (p53 [10]; 10 μM for 30 min, wash 3 h): regained DNA-binding activity
- Inhibition of p53 DNA binding in oligonucleotide pull down (p53 [10]): inhibited p53 DNA binding
- In vivo DNA binding by p73β-A156I (ChIP) (p73β-A156I): inhibited
- IC50 (p53-Cluc fusion protein): 180 nM
- Oligomer formation of HA-p53 and FLAG-p53 (p53 [11]): did not inhibit oligomer formation
- Inhibition of p73β DNA binding in competition assay (p73β): inhibited
- DNA binding of E2F1 (ChIP) (E2F1): did not inhibit
- Binding to G-quadruplex DNA structures [12]: binds G-quadruplex DNA structures
- DNA binding of c-Myc (ChIP) (c-Myc): did not inhibit
- Foxo1 activation of its luciferase reporter (Foxo1): did not inhibit
- Effect on ZF1-Nluc/ZF2-Cluc complementation readout [13]: did not stimulate readout
- Induction of p21 and MDM2 in p53-null cells (HCT116-p53−/− cells): did not induce p21 and MDM2
- p53 sensitivity to trypsin digestion (p53 [14]): did not change sensitivity to trypsin digestion
- p53 accumulation and p21 expression in SJSA versus U2OS (SJSA cells): much weaker p53 accumulation and p21 expression
- Transcription of RET oncogene (RET oncogene): inhibits the transcription of RET oncogene
- Inhibition of p53 DNA binding in competition assay (p53 [15]): inhibited
- p53 occupancy at the p21 promoter (ChIP), compound alone (p53 [16]; [17]): increased p53 occupancy
- p53 occupancy at p21 and MDM2 promoters (ChIP) (p53 [16]; irradiated U2OS cells, 4 hrs): reduced p53 occupancy

SMILES: Cc1ccc(C(=O)Cn2c3c(sc2=N)CCCC3)cc1 [PFTα, Pifithrin-α, reference compound]
- Inhibition of p53 DNA binding in oligonucleotide pull down (p53 [10]): had no effect
- Effect on activity of full-length luciferase (full-length luciferase): inhibited
- Effect on ZF1-Nluc/ZF2-Cluc complementation readout [13]: inhibited
